From ChEMBL document CHEMBL1687761 (2010) come the findings set out here.

≈ marks a conversion by molar mass, not a printed value.

What is called MIC is the lowest concentration that inhibits growth of the organism. Read a high MIC as a need for much substance.

Holding throughout (assay type): functional
Experiment [1] relates to Escherichia coli. The experiment can be described thus: Antimicrobial activity against Escherichia coli XL1-Blue harboring pLBII-VIM-2 plasmid expressing VIM-2 W87F mutant beta-lactamase by broth microdilution method. An outline of the steps:
(§1)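 Isogenic E. coli XL-1 strains carried pLBII-VIM-2 encoding wild-type or mutant VIM-2, or the empty pBC-SK vector. β-Lactam MICs were determined by CLSI broth microdilution in cation-adjusted Mueller-Hinton broth.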
(In general: Dilution methods test growth across graded concentrations, often in twofold steps.)

Experiment [2] concerns Escherichia coli. In words: Antimicrobial activity against Escherichia coli XL1-Blue harboring pBC-SK plasmid by broth microdilution method. An outline of the steps: as §1
For experiment [3], the system named is Escherichia coli. In words: Antimicrobial activity against Escherichia coli XL1-Blue harboring pLBII-VIM-2 plasmid expressing VIM-2 beta-lactamase by broth microdilution method. An outline of the steps: as §1
Experiment [4] concerns Escherichia coli. The experiment can be described thus: Antimicrobial activity against Escherichia coli XL1-Blue harboring pLBII-VIM-2 plasmid expressing VIM-2 W87A mutant beta-lactamase by broth microdilution method. An outline of the steps:
as §1

The subject of experiment [5] is Escherichia coli. In words: Antimicrobial activity against Escherichia coli XL1-Blue harboring pLBII-VIM-2 plasmid expressing VIM-2 A64W mutant beta-lactamase by broth microdilution method. An outline of the steps:
as §1

The subject of experiment [6] is Escherichia coli. In words: Antimicrobial activity against Escherichia coli XL1-Blue VIM-2 F61R mutant beta-lactamase by broth microdilution method.
Experiment [7] relates to Escherichia coli. In words: Antimicrobial activity against Escherichia coli XL1-Blue VIM-2 W87R mutant beta-lactamase by broth microdilution method.
Experiment [8] concerns Escherichia coli. The experiment can be described thus: Antimicrobial activity against Escherichia coli XL1-Blue VIM-2 F61I mutant beta-lactamase by broth microdilution method.
Experiment [9] concerns Escherichia coli. The experiment can be described thus: Antimicrobial activity against Escherichia coli XL1-Blue VIM-2 W87T mutant beta-lactamase by broth microdilution method.
Experiment [10] deals with Escherichia coli. The experiment can be described thus: Antimicrobial activity against Escherichia coli XL1-Blue VIM-2 W87V mutant beta-lactamase by broth microdilution method.
Experiment [11] has as its system Escherichia coli. The experiment can be described thus: Antimicrobial activity against Escherichia coli XL1-Blue VIM-2 W87M mutant beta-lactamase by broth microdilution method.
For experiment [12], the system named is Escherichia coli. In words: Antimicrobial activity against Escherichia coli XL1-Blue VIM-2 W87G mutant beta-lactamase by broth microdilution method.
Experiment [13] deals with Escherichia coli. In words: Antimicrobial activity against Escherichia coli XL1-Blue VIM-2 W87Q mutant beta-lactamase by broth microdilution method.
The test system of experiment [14] is Escherichia coli. In words: Antimicrobial activity against Escherichia coli XL1-Blue VIM-2 F61S mutant beta-lactamase by broth microdilution method.
For experiment [15], the system named is Escherichia coli. The experiment can be described thus: Antimicrobial activity against Escherichia coli XL1-Blue VIM-2 F61Y mutant beta-lactamase by broth microdilution method.
Experiment [16] has as its system Escherichia coli. In words: Antimicrobial activity against Escherichia coli XL1-Blue VIM-2 F61N mutant beta-lactamase by broth microdilution method.
Experiment [17] has as its system Escherichia coli. In words: Antimicrobial activity against Escherichia coli XL1-Blue VIM-2 F61L mutant beta-lactamase by broth microdilution method.
The subject of experiment [18] is Escherichia coli. In words: Antimicrobial activity against Escherichia coli XL1-Blue VIM-2 W87N mutant beta-lactamase by broth microdilution method.
Experiment [19] relates to Escherichia coli. The experiment can be described thus: Antimicrobial activity against Escherichia coli XL1-Blue VIM-2 F61A mutant beta-lactamase by broth microdilution method.
Experiment [20] deals with Escherichia coli. The experiment can be described thus: Antimicrobial activity against Escherichia coli XL1-Blue VIM-2 W87S mutant beta-lactamase by broth microdilution method.
For experiment [21], the system named is Escherichia coli. In words: Antimicrobial activity against Escherichia coli XL1-Blue VIM-2 F61K mutant beta-lactamase by broth microdilution method.
In experiment [22] the test system is Escherichia coli. The experiment can be described thus: Antimicrobial activity against Escherichia coli XL1-Blue VIM-2 W87A mutant beta-lactamase by broth microdilution method.
Experiment [23] concerns Escherichia coli. In words: Antimicrobial activity against Escherichia coli XL1-Blue VIM-2 F61C mutant beta-lactamase by broth microdilution method.
For experiment [24], the system named is Escherichia coli. The experiment can be described thus: Antimicrobial activity against Escherichia coli XL1-Blue VIM-2 W87I mutant beta-lactamase by broth microdilution method.
Experiment [25] concerns Escherichia coli. In words: Antimicrobial activity against Escherichia coli XL1-Blue VIM-2 F61G mutant beta-lactamase by broth microdilution method.
Experiment [26] concerns Escherichia coli. The experiment can be described thus: Antimicrobial activity against Escherichia coli XL1-Blue VIM-2 W87L mutant beta-lactamase by broth microdilution method.
Experiment [27] deals with Escherichia coli. The experiment can be described thus: Antimicrobial activity against Escherichia coli XL1-Blue VIM-2 F61H mutant beta-lactamase by broth microdilution method.
For experiment [28], the system named is Escherichia coli. In words: Antimicrobial activity against Escherichia coli XL1-Blue VIM-2 F61W mutant beta-lactamase by broth microdilution method.
Experiment [29] concerns Escherichia coli. In words: Antimicrobial activity against Escherichia coli XL1-Blue VIM-2 F61V mutant beta-lactamase by broth microdilution method.
For experiment [30], the system named is Escherichia coli. The experiment can be described thus: Antimicrobial activity against Escherichia coli XL1-Blue VIM-2 F61P mutant beta-lactamase by broth microdilution method.
In experiment [31] the test system is Escherichia coli. The experiment can be described thus: Antimicrobial activity against Escherichia coli XL1-Blue VIM-2 F61T mutant beta-lactamase by broth microdilution method.
Experiment [32] deals with Escherichia coli. The experiment can be described thus: Antimicrobial activity against Escherichia coli XL1-Blue VIM-2 W87P mutant beta-lactamase by broth microdilution method.
Experiment [33] deals with Escherichia coli. In words: Antimicrobial activity against Escherichia coli XL1-Blue VIM-2 W87Y mutant beta-lactamase by broth microdilution method.
Experiment [34] relates to Escherichia coli. In words: Antimicrobial activity against Escherichia coli XL1-Blue VIM-2 W87F mutant beta-lactamase by broth microdilution method.
Experiment [35] concerns Escherichia coli. In words: Antimicrobial activity against Escherichia coli XL1-Blue VIM-2 W87K mutant beta-lactamase by broth microdilution method.

For the molecule `C[C@@H](O)[C@H]1C(=O)N2C(C(=O)O)=C(S[C@@H]3CN[C@H](C(=O)Nc4cccc(C(=O)O)c4)C3)[C@H](C)[C@H]12`, the MIC in the experiment on Escherichia coli [1] is not above 0.03 mg/L; in the experiment on Escherichia coli [2], not above 0.03 mg/L; against Escherichia coli [3], 0.5 mg/L (≈ 1.05 µM); in the experiment with Escherichia coli [4] it was not above 0.03 mg/L; in the experiment on Escherichia coli [5] it was 0.5 mg/L (≈ 1.05 µM).
`CO/N=C(\C(=O)N[C@@H]1C(=O)N2C(C(=O)[O-])=C(C[N+]3(C)CCCC3)CS[C@H]12)c1csc(N)n1`: the MIC against Escherichia coli [3] worked out at 0.5 mg/L (≈ 1.04 µM); against Escherichia coli [4] it was 0.12 mg/L (≈ 0.25 µM); with Escherichia coli [5], 0.5 mg/L (≈ 1.04 µM).
With `CC1(C)S[C@@H]2[C@H](NC(=O)[C@H](N)c3ccccc3)C(=O)N2[C@H]1C(=O)O` [AMPICILLIN], the MIC against Escherichia coli [6] was 8 mg/L (≈ 22.9 µM); with Escherichia coli [7], not above 4 mg/L; in the experiment with Escherichia coli [8], not below 32 mg/L; with Escherichia coli [9], not above 4 mg/L; against Escherichia coli [10], not above 4 mg/L; against Escherichia coli [11] it was not above 4 mg/L. Further, the MIC with Escherichia coli [1] was 8 mg/L (≈ 22.9 µM); against Escherichia coli [12] it was not above 4 mg/L; against Escherichia coli [13] it was not above 4 mg/L; with Escherichia coli [14] it was 8 mg/L (≈ 22.9 µM); with Escherichia coli [15], not below 32 mg/L; with Escherichia coli [16], not below 32 mg/L. The MIC in the experiment with Escherichia coli [17] was not below 32 mg/L; against Escherichia coli [18] it was not above 4 mg/L; in the experiment with Escherichia coli [19], not below 32 mg/L; with Escherichia coli [20] it was not above 4 mg/L; against Escherichia coli [3], 64 mg/L (≈ 183 µM); in the experiment with Escherichia coli [21], not below 32 mg/L. For the same molecule, the MIC against Escherichia coli [22] is not above 4 mg/L; against Escherichia coli [23] it was 8 mg/L (≈ 22.9 µM); against Escherichia coli [24], not above 4 mg/L; with Escherichia coli [25], not below 32 mg/L; against Escherichia coli [26], not above 4 mg/L; in the experiment on Escherichia coli [27], not below 32 mg/L. The MIC against Escherichia coli [28] is not below 32 mg/L; against Escherichia coli [29] it was not below 32 mg/L; with Escherichia coli [30], 8 mg/L (≈ 22.9 µM); in the experiment on Escherichia coli [31] it was not below 32 mg/L; in the experiment on Escherichia coli [32] it was not above 4 mg/L; against Escherichia coli [33] it was not above 4 mg/L. Besides, the figures for the MIC with Escherichia coli [34], against Escherichia coli [35] and against Escherichia coli [5] were not above 4 mg/L, not above 4 mg/L and 64 mg/L (≈ 183 µM), respectively.
Consider `C[C@H]1[C@H](NC(=O)/C(=N\OC(C)(C)C(=O)O)c2csc(N)n2)C(=O)N1S(=O)(=O)O` [AZTREONAM], for which the MIC in the experiment with Escherichia coli [3], in the experiment with Escherichia coli [4] and against Escherichia coli [5] was 0.12 mg/L (≈ 0.276 µM) each time.
For `CO/N=C(\C(=O)N[C@@H]1C(=O)N2C(C(=O)O)=C(COC(C)=O)CS[C@H]12)c1csc(N)n1` [CEFOTAXIME], the MIC was 0.12 mg/L (≈ 0.263 µM) against Escherichia coli [1]; 0.12 mg/L (≈ 0.263 µM) in the experiment with Escherichia coli [2]; more than 32 mg/L against Escherichia coli [3]; 0.12 mg/L (≈ 0.263 µM) in the experiment with Escherichia coli [4]; more than 32 mg/L against Escherichia coli [5].
Regarding `CO[C@@]1(NC(=O)Cc2cccs2)C(=O)N2C(C(=O)O)=C(COC(N)=O)CS[C@@H]21` [CEFOXITIN], the MIC stood at 8 mg/L (≈ 18.7 µM) with Escherichia coli [1]; 8 mg/L (≈ 18.7 µM) against Escherichia coli [2]; 128 mg/L (≈ 299 µM) with Escherichia coli [3]; 8 mg/L (≈ 18.7 µM) in the experiment on Escherichia coli [4]; 128 mg/L (≈ 299 µM) against Escherichia coli [5].
Regarding `CC(C)(O/N=C(\C(=O)N[C@@H]1C(=O)N2C(C(=O)[O-])=C(C[n+]3ccccc3)CS[C@H]12)c1csc(N)n1)C(=O)O` [CEFTAZIDIME], the minimal inhibitory concentration (MIC) was determined as 0.12 mg/L (≈ 0.22 µM) in the experiment on Escherichia coli [1]; 0.12 mg/L (≈ 0.22 µM) in the experiment with Escherichia coli [2]; 2 mg/L (≈ 3.66 µM) with Escherichia coli [3]; 0.12 mg/L (≈ 0.22 µM) with Escherichia coli [4]; 2 mg/L (≈ 3.66 µM) with Escherichia coli [5].
On to `CO/N=C(\C(=O)N[C@@H]1C(=O)N2C(C(=O)O)=C(CSc3nc(=O)c(O)nn3C)CS[C@H]12)c1csc(N)n1` [CEFTRIAXONE], for which the MIC against Escherichia coli [1] was 0.12 mg/L (≈ 0.216 µM); in the experiment with Escherichia coli [2], 0.12 mg/L (≈ 0.216 µM); against Escherichia coli [3], 4 mg/L (≈ 7.21 µM); in the experiment on Escherichia coli [4], 0.12 mg/L (≈ 0.216 µM); against Escherichia coli [5] it was 4 mg/L (≈ 7.21 µM).
On to `CO/N=C(\C(=O)N[C@@H]1C(=O)N2C(C(=O)O)=C(COC(N)=O)CS[C@H]12)c1ccco1` [CEFUROXIME], for which the MIC in the experiment with Escherichia coli [1] came to 8 mg/L (≈ 18.9 µM); in the experiment with Escherichia coli [2], 8 mg/L (≈ 18.9 µM); in the experiment with Escherichia coli [3] it was 256 mg/L (≈ 603 µM); against Escherichia coli [4] it was 8 mg/L (≈ 18.9 µM); against Escherichia coli [5], 256 mg/L (≈ 603 µM).
For the molecule `CC(=O)OCC1=C(C(=O)O)N2C(=O)[C@@H](NC(=O)Cc3cccs3)[C@H]2SC1` [CEPHALOTHIN], the MIC in the experiment on Escherichia coli [2] worked out at 16 mg/L (≈ 40.4 µM); against Escherichia coli [3], 256 mg/L (≈ 646 µM); against Escherichia coli [4], 16 mg/L (≈ 40.4 µM); with Escherichia coli [5], 256 mg/L (≈ 646 µM).
Regarding `C[C@@H](O)[C@H]1C(=O)N2C(C(=O)O)=C(SCCNC=N)C[C@H]12` [IMIPENEM ANHYDROUS], the MIC worked out at 1 mg/L (≈ 3.34 µM) in the experiment with Escherichia coli [3], 0.12 mg/L (≈ 0.401 µM) in the experiment with Escherichia coli [4] and 1 mg/L (≈ 3.34 µM) in the experiment with Escherichia coli [5].
Take `C[C@@H](O)[C@H]1C(=O)N2C(C(=O)O)=C(S[C@@H]3CN[C@H](C(=O)N(C)C)C3)[C@H](C)[C@H]12` [MEROPENEM]: the MIC was not above 0.03 mg/L in the experiment with Escherichia coli [1]; not above 0.03 mg/L against Escherichia coli [2]; 0.5 mg/L (≈ 1.3 µM) with Escherichia coli [3]; not above 0.03 mg/L in the experiment with Escherichia coli [4]; 0.5 mg/L (≈ 1.3 µM) in the experiment on Escherichia coli [5].
`CCN1CCN(C(=O)N[C@@H](C(=O)N[C@@H]2C(=O)N3[C@@H]2SC(C)(C)[C@@H]3C(=O)O)c2ccccc2)C(=O)C1=O` [PIPERACILLIN]: the minimum inhibitory concentration (MIC) against Escherichia coli [1] is 0.5 mg/L (≈ 0.966 µM); against Escherichia coli [2], 0.5 mg/L (≈ 0.966 µM); in the experiment on Escherichia coli [3] it was 8 mg/L (≈ 15.5 µM); in the experiment on Escherichia coli [4], 0.5 mg/L (≈ 0.966 µM); against Escherichia coli [5], 8 mg/L (≈ 15.5 µM).
